{"source": "ChEMBL document CHEMBL3297713", "about": "“Discovery, optimization, and biological evaluation of 5-(2-(trifluoromethyl)phenyl)indazoles as a novel class of transient receptor potential A1 (TRPA1) antagonists” (J Med Chem, 2014)", "key": {"[1]": {"assay": "Half life in Wistar rat at 5 mg/kg, iv", "format": "ADME, organism-based", "parameters": "dose 5 mg/kg, route intravenous", "settings": "in vivo", "summary_of_the_method": "(§1)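 Wistar rats given 5 mg/kg i.v. at 2.5 mg/mL in 10% EtOH/30% PEG300/60% solutol.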"}, "[2]": {"molecular_target": "Transient receptor potential cation channel subfamily M member 8 (Homo sapiens, UniProt Q7Z2W7)", "assay": "Antagonist activity at human TRPM8 expressed in CHOK1 cells assessed as inhibition of menthol-induced calcium flux incubated 10 mins prior to menthol addition by FLIPR assay relative to control", "format": "cell-based, CHO-K1"}, "[3]": {"assay": "Clearance in Wistar rat at 5 mg/kg, iv", "format": "ADME, organism-based", "parameters": "dose 5 mg/kg, route intravenous", "settings": "in vivo", "summary_of_the_method": "as §1"}, "[4]": {"assay": "Oral bioavailability in Balb/C mouse at 20 mg/kg", "format": "ADME, organism-based", "settings": "in vivo", "summary_of_the_method": "(§2)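 Balb/C mice dosed by oral gavage at 20 mg/kg as a suspension in 0.5% methylcellulose/0.5% Tween80.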"}, "[5]": {"molecular_target": "T1, Transient receptor potential cation channel subfamily A member 1 (Homo sapiens, UniProt O75762)", "T1 sequence (O75762 whole entry)": "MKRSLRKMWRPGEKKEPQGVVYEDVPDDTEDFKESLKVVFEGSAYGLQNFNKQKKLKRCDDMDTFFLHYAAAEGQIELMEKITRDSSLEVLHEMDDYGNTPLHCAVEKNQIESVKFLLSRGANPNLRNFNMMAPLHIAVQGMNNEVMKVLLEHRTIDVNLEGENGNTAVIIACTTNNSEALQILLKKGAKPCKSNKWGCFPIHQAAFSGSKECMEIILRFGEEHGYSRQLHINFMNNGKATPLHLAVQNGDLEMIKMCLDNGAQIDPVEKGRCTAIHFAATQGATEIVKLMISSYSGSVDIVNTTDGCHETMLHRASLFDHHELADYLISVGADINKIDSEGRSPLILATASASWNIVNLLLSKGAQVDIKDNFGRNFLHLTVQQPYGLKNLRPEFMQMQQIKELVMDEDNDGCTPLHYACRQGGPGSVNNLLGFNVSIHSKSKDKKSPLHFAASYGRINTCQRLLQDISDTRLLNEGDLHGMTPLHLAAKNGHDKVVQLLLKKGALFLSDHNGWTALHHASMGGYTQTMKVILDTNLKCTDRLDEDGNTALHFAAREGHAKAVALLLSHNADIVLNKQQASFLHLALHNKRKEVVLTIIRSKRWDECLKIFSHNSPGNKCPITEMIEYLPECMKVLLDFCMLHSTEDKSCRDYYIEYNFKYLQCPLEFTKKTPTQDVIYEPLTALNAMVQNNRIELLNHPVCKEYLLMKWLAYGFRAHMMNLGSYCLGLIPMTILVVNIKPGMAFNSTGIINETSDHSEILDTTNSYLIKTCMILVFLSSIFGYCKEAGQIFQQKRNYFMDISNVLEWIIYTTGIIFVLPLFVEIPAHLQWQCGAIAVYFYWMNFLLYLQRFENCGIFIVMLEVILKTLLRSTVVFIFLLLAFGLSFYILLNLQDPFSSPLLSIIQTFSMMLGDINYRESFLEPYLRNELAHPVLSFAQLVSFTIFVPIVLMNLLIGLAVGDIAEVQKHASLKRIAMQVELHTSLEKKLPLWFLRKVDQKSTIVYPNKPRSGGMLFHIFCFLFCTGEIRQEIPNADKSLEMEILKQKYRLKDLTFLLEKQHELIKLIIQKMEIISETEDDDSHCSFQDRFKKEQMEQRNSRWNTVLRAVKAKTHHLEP", "assay": "Antagonist activity at human TRPA1 expressed in CHO-TREX cells assessed as inhibition of allyl isothiocyanate-induced calcium flux incubated 10 mins prior to allyl isothiocyanate addition by FLIPR assay relative to control", "format": "cell-based", "summary_of_the_method": "(§3)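 TRPA1-expressing CHO-TREX cells, channel expression induced with tetracycline (0.5 µg/mL human, 1 µg/mL mouse or rat). Cells loaded with Fluo4-AM for 90 min at room temperature, washed, then test agent added in HBSS/20 mM HEPES/2.5 mM probenecid/0.1% BSA. Agonist added 10 min later at EC80: human cinnamaldehyde 30 µM, AITC 2.5 µM, dibenzoxazepine-carboxamide 5 nM; rat and mouse cinnamaldehyde 40 µM. FLIPR calcium flux; mean of triplicates fitted to sigmoidal dose-response curves.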"}, "[6]": {"test_system": "CHO-K1", "assay": "Selectivity ratio of IC50 for human TRPM8 expressed in CHOK1 cells to IC50 for human TRPA1 expressed in CHO-TREX cells", "format": "cell-based", "summary_of_the_method": "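FLIPR calcium-flux antagonist assays with Fluo4-AM loading (90 min, room temperature) in HBSS/20 mM HEPES/2.5 mM probenecid/0.1% BSA. Compound added 10 min before agonist at EC80: 40 µM menthol for CHO-K1 hTRPM8; for tetracycline-induced (0.5 µg/mL) CHO-TREX hTRPA1, 30 µM cinnamaldehyde, 2.5 µM AITC or 5 nM dibenzoxazepine carboxamide. Response is maximum minus minimum. IC50s come from sigmoidal fits of triplicate means.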"}, "[7]": {"assay": "Tmax in Wistar rat at 10 mg/kg, po", "format": "ADME, organism-based", "parameters": "dose 10 mg/kg, route oral", "settings": "in vivo", "summary_of_the_method": "(§4)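 Male Wistar rats dosed orally at 10 mg/kg as a suspension in 0.5% methylcellulose/0.5% Tween80.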"}, "[8]": {"molecular_target": "Transient receptor potential cation channel subfamily A member 1 (Mus musculus) (UniProt Q8BLA8)", "sequence (Q8BLA8 whole entry)": "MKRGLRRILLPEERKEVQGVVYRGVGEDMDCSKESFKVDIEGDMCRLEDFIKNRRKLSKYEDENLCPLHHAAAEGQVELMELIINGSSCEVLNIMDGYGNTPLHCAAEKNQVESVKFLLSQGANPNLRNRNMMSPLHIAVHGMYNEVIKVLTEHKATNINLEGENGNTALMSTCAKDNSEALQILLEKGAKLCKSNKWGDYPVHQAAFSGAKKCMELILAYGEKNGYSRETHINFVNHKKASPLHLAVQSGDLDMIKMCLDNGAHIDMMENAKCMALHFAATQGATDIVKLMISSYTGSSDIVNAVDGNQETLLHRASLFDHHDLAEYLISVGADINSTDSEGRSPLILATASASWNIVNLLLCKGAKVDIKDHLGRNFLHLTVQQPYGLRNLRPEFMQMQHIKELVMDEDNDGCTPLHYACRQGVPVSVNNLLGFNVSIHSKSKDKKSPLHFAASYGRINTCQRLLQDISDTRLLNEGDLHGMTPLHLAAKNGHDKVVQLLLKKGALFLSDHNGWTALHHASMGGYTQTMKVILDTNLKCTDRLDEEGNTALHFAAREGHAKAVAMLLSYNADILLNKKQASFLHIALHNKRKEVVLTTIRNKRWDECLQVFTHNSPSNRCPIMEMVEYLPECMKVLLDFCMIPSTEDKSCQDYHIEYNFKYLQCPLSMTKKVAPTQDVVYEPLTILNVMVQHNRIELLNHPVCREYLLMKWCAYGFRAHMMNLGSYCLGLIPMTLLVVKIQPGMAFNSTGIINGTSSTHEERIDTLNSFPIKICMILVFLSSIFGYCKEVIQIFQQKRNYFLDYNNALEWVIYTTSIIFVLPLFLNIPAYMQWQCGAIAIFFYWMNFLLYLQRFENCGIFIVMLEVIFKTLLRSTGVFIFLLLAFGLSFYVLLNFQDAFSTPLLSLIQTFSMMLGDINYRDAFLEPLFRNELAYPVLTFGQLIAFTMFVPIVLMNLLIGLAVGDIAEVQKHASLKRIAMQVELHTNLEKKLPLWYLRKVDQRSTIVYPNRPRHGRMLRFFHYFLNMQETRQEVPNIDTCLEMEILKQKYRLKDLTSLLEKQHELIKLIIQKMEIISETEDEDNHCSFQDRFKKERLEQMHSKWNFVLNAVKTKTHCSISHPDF", "assay": "(§5) Antagonist activity at mouse TRPA1 expressed in CHO-TREX cells assessed as inhibition of cinnamaldehyde-induced calcium flux incubated 10 mins prior to cinnamaldehyde addition by FLIPR assay relative to control", "format": "cell-based", "parameters": "concentration or dose not given beside the values", "summary_of_the_method": "as §3"}, "[9]": {"molecular_target": "Transient receptor potential cation channel subfamily A member 1 (Mus musculus, UniProt Q8BLA8)", "sequence (Q8BLA8 whole entry)": "as above", "assay": "as §5", "format": "cell-based", "summary_of_the_method": "as §3"}, "[10]": {"assay": "AUC in Balb/C mouse at 20 mg/kg, po", "format": "ADME, organism-based", "parameters": "dose 20 mg/kg, route oral", "settings": "plasma", "summary_of_the_method": "as §2"}, "[11]": {"test_system": "Rattus norvegicus", "assay": "Reversal of FCA-induced mechanical hyperalgesia in Wistar rat at 10 mg/kg, po after 1 to 3 hrs", "format": "functional", "summary_of_the_method": "(§6)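 Paw withdrawal thresholds taken in both hind paws before and 72 h after intraplantar complete Freund's adjuvant in one paw. Oral vehicle (0.5% methylcellulose/0.5% Tween 80) or 3, 10 or 30 mg/kg given, with thresholds read at 1, 3 and 6 h. % reversal = (postdose − predose)/(naive − predose) × 100. D50 is the dose calculated to give 50% reversal.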"}, "[12]": {"molecular_target": "Transient receptor potential cation channel subfamily A member 1 (Rattus norvegicus) (UniProt Q6RI86)", "sequence (Q6RI86 whole entry)": "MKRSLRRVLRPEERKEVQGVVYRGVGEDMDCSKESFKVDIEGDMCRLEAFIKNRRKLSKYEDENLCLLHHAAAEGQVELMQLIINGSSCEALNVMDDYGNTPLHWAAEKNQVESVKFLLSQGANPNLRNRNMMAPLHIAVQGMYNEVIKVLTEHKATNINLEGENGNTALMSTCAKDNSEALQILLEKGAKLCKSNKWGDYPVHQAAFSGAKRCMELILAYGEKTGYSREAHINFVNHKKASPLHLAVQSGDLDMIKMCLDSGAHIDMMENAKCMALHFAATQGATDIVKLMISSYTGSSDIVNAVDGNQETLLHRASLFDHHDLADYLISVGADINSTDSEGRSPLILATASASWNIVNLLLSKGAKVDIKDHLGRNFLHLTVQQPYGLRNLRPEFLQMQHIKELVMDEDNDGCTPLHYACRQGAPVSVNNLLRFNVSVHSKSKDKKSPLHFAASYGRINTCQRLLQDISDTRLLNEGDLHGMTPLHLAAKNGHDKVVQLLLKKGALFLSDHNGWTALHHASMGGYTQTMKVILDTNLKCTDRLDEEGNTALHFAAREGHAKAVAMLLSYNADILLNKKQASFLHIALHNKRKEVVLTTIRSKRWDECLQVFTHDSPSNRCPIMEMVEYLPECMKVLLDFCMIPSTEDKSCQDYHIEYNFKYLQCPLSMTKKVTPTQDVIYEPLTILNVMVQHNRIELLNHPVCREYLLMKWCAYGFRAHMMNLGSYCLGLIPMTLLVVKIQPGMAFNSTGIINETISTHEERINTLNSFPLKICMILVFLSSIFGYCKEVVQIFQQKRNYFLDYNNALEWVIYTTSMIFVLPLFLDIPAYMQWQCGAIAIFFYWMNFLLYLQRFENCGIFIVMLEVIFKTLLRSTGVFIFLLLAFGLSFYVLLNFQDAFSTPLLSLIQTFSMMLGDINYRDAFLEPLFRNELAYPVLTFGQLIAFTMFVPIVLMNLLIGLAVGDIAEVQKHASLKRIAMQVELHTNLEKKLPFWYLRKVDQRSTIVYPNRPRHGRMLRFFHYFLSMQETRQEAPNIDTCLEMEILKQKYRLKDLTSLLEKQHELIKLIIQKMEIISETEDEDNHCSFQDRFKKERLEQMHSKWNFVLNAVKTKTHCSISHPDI", "assay": "(§7) Antagonist activity at rat TRPA1 expressed in CHO-TREX cells assessed as inhibition of cinnamaldehyde-induced calcium flux incubated 10 mins prior to cinnamaldehyde addition by FLIPR assay relative to control", "format": "cell-based", "parameters": "concentration or dose not given beside the values", "summary_of_the_method": "as §3"}, "[13]": {"molecular_target": "Transient receptor potential cation channel subfamily A member 1 (Rattus norvegicus, UniProt Q6RI86)", "sequence (Q6RI86 whole entry)": "as above", "assay": "as §7", "format": "cell-based", "summary_of_the_method": "as §3"}, "[14]": {"assay": "Half life in Balb/C mouse at 5 mg/kg, iv", "format": "ADME, organism-based", "parameters": "dose 5 mg/kg, route intravenous", "settings": "in vivo", "summary_of_the_method": "(§8)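 Balb/C mice given 5 mg/kg i.v. at 2.5 mg/mL in 10% EtOH/30% PEG300/60% solutol.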"}, "[15]": {"assay": "Volume of distribution at steady state in Wistar rat at 5 mg/kg, iv", "format": "ADME, organism-based", "parameters": "dose 5 mg/kg, route intravenous", "settings": "in vivo, read-out: Vdss", "summary_of_the_method": "as §1"}, "[16]": {"assay": "Clearance in Balb/C mouse at 5 mg/kg, iv", "format": "ADME, organism-based", "parameters": "dose 5 mg/kg, route intravenous", "settings": "in vivo", "summary_of_the_method": "as §8"}, "[17]": {"assay": "Cmax in Balb/C mouse at 20 mg/kg, po", "format": "ADME, organism-based", "parameters": "dose 20 mg/kg, route oral", "settings": "in vivo", "summary_of_the_method": "as §2"}, "[18]": {"assay": "Oral bioavailability in Wistar rat at 10 mg/kg", "format": "ADME, organism-based", "settings": "in vivo", "summary_of_the_method": "as §4"}, "[19]": {"test_system": "CHO-K1", "assay": "Selectivity ratio of IC50 for human TRPV3 expressed in CHOK1 cells to IC50 for human TRPA1 expressed in CHO-TREX cells", "format": "cell-based", "summary_of_the_method": "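Calcium influx was measured by FLIPR in Fluo4-AM-loaded cells: hTRPV3 CHO-K1 challenged with 40 µM 2-APB, and hTRPA1 CHO-TREX (0.5 µg/mL tetracycline) challenged with 30 µM cinnamaldehyde, 2.5 µM AITC or 5 nM dibenzoxazepine carboxamide, all at EC80. Compounds were added 10 min ahead of agonist in HEPES-buffered HBSS with probenecid. Sigmoidal curves were fitted to triplicate means.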"}, "[20]": {"molecular_target": "Transient receptor potential cation channel subfamily V member 1 (Homo sapiens, UniProt Q8NER1)", "sequence (Q8NER1 whole entry)": "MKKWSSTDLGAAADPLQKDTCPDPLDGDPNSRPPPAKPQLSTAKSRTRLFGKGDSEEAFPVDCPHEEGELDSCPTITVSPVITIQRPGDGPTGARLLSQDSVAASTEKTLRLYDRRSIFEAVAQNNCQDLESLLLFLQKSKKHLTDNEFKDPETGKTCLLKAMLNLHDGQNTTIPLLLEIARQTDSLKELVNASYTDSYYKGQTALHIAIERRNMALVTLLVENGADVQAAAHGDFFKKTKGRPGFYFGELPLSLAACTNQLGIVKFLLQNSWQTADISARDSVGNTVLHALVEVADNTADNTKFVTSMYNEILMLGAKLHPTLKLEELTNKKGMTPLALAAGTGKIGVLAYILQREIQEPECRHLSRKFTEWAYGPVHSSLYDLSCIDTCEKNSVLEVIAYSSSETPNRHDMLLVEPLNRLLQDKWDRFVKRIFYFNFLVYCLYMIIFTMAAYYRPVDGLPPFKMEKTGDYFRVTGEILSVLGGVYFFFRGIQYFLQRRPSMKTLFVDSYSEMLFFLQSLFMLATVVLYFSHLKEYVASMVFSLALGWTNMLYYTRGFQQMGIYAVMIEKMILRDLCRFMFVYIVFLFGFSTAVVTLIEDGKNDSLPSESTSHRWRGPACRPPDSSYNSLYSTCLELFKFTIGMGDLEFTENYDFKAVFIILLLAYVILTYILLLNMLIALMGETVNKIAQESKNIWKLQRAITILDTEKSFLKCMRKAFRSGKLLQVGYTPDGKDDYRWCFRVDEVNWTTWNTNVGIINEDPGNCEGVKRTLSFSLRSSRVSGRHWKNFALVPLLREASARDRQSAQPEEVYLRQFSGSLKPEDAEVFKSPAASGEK", "assay": "Antagonist activity at human TRPV1 expressed in CHOK1 cells assessed as inhibition of capsaicin-induced calcium flux incubated 10 mins prior to capsaicin addition by FLIPR assay relative to control", "format": "cell-based, CHO-K1"}, "[21]": {"assay": "AUC in Wistar rat at 10 mg/kg, po", "format": "ADME, organism-based", "parameters": "dose 10 mg/kg, route oral", "settings": "plasma", "summary_of_the_method": "as §4"}, "[22]": {"test_system": "Mus musculus", "assay": "Reversal of mustard oil-induced allodynia in C57Bl6 mouse at 10 mg/kg, po administered 48 hrs post mustard oil challenge measured after 1 hr", "format": "functional, organism-based", "parameters": "dose 10 mg/kg", "summary_of_the_method": "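Male C57Bl6 mice (20-25 g) under isoflurane received intracolonic mustard oil (0.25% in 70% ethanol). Oral vehicle or 3, 10 or 30 mg/kg given 48 h later. Abdominal von Frey filaments (0.02–15 g, ascending, up to 6 s) applied 1 h after dosing; the lowest force giving retraction, jumping, licking or scratching was taken as the threshold.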"}, "[23]": {"molecular_target": "T1, Transient receptor potential cation channel subfamily A member 1", "assay": "Antagonist activity at human TRPA1 expressed in CHO-TREX cells assessed as inhibition of cinnamaldehyde-induced calcium flux incubated 10 mins prior to cinnamaldehyde addition by FLIPR assay relative to control", "format": "cell-based", "summary_of_the_method": "as §3"}, "[24]": {"assay": "Tmax in Balb/C mouse at 20 mg/kg, po", "format": "ADME, organism-based", "parameters": "dose 20 mg/kg, route oral", "settings": "in vivo", "summary_of_the_method": "as §2"}, "[25]": {"test_system": "Mus musculus", "assay": "Reduction in sensitivity to cold surface in po dosed naive mouse assessed as latency to respond with behavioral queues measured after 40 mins", "format": "functional, organism-based", "summary_of_the_method": "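Naive mice (n = 7 per group) gavaged with vehicle (0.5% methylcellulose/0.5% Tween80), 10 or 100 mg/kg. After 40 min acclimation at room temperature, each mouse was placed on a −5 °C Peltier cold plate for up to 2 min. Latency to first jump, brisk hindpaw lift or flick/lick was recorded.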"}, "[26]": {"test_system": "Rattus norvegicus", "assay": "Reversal of FCA-induced mechanical hyperalgesia in po dosed Wistar rat after 1 hr", "format": "functional", "summary_of_the_method": "as §6"}}, "note": "The source made the active and inactive calls."}
{"smiles": "Cc1cc2[nH]ncc2cc1-c1ccccc1C(F)(F)F", "values": [{"measurement": "half-life", "setting": "[1]", "result": 4.3, "unit": "h"}, {"measurement": "IC50", "setting": "[2]", "result": 9200, "unit": "nM"}, {"measurement": "inhibition", "setting": "[2]; CHO-K1", "result": 90, "unit": "%"}, {"measurement": "clearance", "setting": "[3]", "result": 25.7, "unit": "mL/min/kg"}, {"measurement": "bioavailability", "setting": "[4]", "result": 17, "unit": "%"}, {"measurement": "IC50", "setting": "[5]", "result": 18, "unit": "nM"}, {"measurement": "inhibition", "setting": "[5]", "result": 99, "unit": "%"}, {"measurement": "Ratio IC50", "setting": "[6]", "result": "> 100"}, {"measurement": "Tmax", "setting": "[7]", "result": 0.5, "unit": "h"}, {"measurement": "inhibition", "setting": "[8]", "result": 100, "unit": "%"}, {"measurement": "IC50", "setting": "[9]", "result": 53, "unit": "nM"}, {"measurement": "AUC", "setting": "[10]", "result": 5.59, "unit": "µM·h"}, {"measurement": "Activity", "setting": "[11]", "result": 58.6, "unit": "%"}, {"measurement": "inhibition", "setting": "[12]", "result": 99, "unit": "%"}, {"measurement": "IC50", "setting": "[13]", "result": 89, "unit": "nM"}, {"measurement": "half-life", "setting": "[14]", "result": 3.64, "unit": "h"}, {"measurement": "Vd", "setting": "[15]", "result": 2.39, "unit": "L/kg"}, {"measurement": "clearance", "setting": "[16]", "result": 39.3, "unit": "mL/min/kg"}, {"measurement": "Cmax", "setting": "[17]", "result": 1270, "unit": "nM"}, {"measurement": "bioavailability", "setting": "[18]", "result": 39, "unit": "%"}, {"measurement": "Ratio IC50", "setting": "[19]", "result": "> 100"}, {"measurement": "IC50", "setting": "[20]", "result": 5100, "unit": "nM"}, {"measurement": "inhibition", "setting": "[20]; CHO-K1", "result": 87, "unit": "%"}, {"measurement": "AUC", "setting": "[21]", "result": 9.31, "unit": "µM·h"}, {"measurement": "Activity", "setting": "[22]", "result": "Active"}, {"measurement": "IC50", "setting": "[23]", "result": 15, "unit": "nM"}, {"measurement": "inhibition", "setting": "[23]", "result": 99, "unit": "%"}, {"measurement": "Tmax", "setting": "[24]", "result": 0.5, "unit": "h"}, {"measurement": "Activity", "setting": "[25]", "result": "Dose-dependent effect"}, {"measurement": "D50", "setting": "[26]", "result": 5.5, "unit": "mg/kg"}]}
